Laboratory results published in ChEMBL document CHEMBL4033676, “Design, synthesis and biological evaluation of 3,4-dihydro-2(1H)-quinoline-O-alkylamine derivatives as new multipotent cholinesterase/monoamine oxidase inhibitors for the treatment of Alzheimer's disease” (Bioorg Med Chem, 2017).

Key:
[1] = physchem; details: PAMPA
[2] = organism: Rattus norvegicus; assay: Selectivity index, ratio of IC50 for rat serum BuChE to IC50 for 5% rat cortex homogenate AChE
[3] = biological target: Acetylcholinesterase (Electrophorus electricus, UniProt O42275); assay: Inhibition of electric eel AChE using acetylthiocholine chloride as substrate after 15 mins by Ellman's method
[4] = biological target: Cholinesterase (Equus caballus, UniProt P81908); assay: Inhibition of equine serum BuChE using butyrylthiocholine chloride as substrate after 15 mins by Ellman's method
How it was run: (§1)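 Ellman assay. Equine serum or rat serum BuChE pre-incubated with test compound at various concentrations (DMSO <1%) in 0.1 M phosphate buffer pH 8.0 for 15 min at 37°C. DTNB (0.2%) added, absorbance read at 412 nm. Inhibition % = (1−Ai/Ac)×100. IC50 is the mean of three independent experiments, each run in triplicate.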

[5] = biological target: T1, Acetylcholinesterase (Rattus norvegicus, UniProt P37136)
T1 sequence (P37136 whole entry): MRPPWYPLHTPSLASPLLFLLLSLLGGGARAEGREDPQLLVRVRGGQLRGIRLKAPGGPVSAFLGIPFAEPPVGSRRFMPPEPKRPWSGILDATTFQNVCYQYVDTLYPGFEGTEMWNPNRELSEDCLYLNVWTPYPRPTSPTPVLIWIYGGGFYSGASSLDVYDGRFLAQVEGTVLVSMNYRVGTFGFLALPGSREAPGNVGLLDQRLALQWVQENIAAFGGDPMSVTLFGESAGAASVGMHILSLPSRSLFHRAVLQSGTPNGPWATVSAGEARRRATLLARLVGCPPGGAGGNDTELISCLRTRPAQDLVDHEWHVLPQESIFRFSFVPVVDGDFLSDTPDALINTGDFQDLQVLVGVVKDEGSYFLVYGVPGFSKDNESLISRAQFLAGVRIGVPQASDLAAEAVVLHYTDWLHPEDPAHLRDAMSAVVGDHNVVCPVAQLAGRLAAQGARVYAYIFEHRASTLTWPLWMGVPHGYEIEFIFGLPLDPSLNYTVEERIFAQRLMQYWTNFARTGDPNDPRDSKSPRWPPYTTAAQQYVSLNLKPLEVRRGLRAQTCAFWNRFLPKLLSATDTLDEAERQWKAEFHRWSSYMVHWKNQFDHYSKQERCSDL

[6] = Inhibition of rat serum BuChE using butyrylthiocholine chloride as substrate after 15 mins by Ellman's method
How it was run: as §1

[7] = Selectivity index, ratio of IC50 for equine serum BuChE to IC50 for electric eel AChE
[8] = biological target: T2, Amine oxidase [flavin-containing] A (Homo sapiens, UniProt P21397); assay: Inhibition of recombinant human MAO-A expressed in baculovirus infected BTI insect cells using kynuramine as substrate after 30 mins by fluorescence assay
T2 sequence (P21397 whole entry): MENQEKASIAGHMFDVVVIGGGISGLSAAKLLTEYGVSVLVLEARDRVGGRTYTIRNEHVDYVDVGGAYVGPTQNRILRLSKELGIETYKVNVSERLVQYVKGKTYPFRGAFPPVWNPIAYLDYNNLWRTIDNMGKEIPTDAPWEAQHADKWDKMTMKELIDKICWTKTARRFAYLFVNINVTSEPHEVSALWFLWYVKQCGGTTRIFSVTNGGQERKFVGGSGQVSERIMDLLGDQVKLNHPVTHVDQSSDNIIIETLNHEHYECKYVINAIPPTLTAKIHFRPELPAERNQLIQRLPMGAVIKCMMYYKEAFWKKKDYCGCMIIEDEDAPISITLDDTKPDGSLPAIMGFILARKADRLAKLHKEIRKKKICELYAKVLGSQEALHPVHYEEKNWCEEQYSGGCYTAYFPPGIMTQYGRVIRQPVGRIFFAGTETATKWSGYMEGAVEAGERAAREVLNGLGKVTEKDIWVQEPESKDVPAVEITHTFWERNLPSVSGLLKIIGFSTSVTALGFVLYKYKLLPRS

[9] = biological target: T3, Amine oxidase [flavin-containing] B (Homo sapiens, UniProt P27338); assay: biochemical; assay type: cell-based
T3 sequence (P27338 whole entry): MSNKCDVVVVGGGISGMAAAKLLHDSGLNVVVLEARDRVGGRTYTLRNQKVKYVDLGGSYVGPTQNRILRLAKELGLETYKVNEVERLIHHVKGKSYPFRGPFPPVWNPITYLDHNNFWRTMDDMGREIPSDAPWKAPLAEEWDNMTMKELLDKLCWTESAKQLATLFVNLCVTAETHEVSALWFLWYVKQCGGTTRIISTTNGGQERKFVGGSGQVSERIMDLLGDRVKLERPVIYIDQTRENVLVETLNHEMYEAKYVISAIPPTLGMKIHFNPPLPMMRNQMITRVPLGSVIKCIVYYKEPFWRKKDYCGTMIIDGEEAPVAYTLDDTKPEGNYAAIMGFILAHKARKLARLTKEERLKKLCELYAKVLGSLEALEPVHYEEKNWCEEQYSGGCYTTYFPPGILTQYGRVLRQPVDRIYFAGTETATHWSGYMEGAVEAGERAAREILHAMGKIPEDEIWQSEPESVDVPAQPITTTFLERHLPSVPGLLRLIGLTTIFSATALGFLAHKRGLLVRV

[10] = organism: Homo sapiens; assay: Selectivity index, ratio of IC50 for recombinant human MAO-B to IC50 for recombinant human MAO-A
[11] = biological target: Acetylcholinesterase (Electrophorus electricus) (UniProt O42275); assay: Inhibition of electric eel AChE at 25 uM using acetylthiocholine chloride as substrate after 15 mins by Ellman's method relative to control
[12] = biological target: Cholinesterase (Equus caballus) (UniProt P81908); assay: Inhibition of equine serum BuChE at 25 uM using butyrylthiocholine chloride as substrate after 15 mins by Ellman's method relative to control
[13] = organism: Rattus norvegicus; assay: Inhibition of rat serum BuChE at 25 uM using butyrylthiocholine chloride as substrate after 15 mins by Ellman's method relative to control
[14] = biological target: T4, Acetylcholinesterase (Rattus norvegicus) (UniProt P37136); details: at 25 µM
T4 sequence (whole entry): T1 sequence (P37136 whole entry)

Acetylcholinesterase (Electrophorus electricus, UniProt O42275), sequence (O42275 whole entry): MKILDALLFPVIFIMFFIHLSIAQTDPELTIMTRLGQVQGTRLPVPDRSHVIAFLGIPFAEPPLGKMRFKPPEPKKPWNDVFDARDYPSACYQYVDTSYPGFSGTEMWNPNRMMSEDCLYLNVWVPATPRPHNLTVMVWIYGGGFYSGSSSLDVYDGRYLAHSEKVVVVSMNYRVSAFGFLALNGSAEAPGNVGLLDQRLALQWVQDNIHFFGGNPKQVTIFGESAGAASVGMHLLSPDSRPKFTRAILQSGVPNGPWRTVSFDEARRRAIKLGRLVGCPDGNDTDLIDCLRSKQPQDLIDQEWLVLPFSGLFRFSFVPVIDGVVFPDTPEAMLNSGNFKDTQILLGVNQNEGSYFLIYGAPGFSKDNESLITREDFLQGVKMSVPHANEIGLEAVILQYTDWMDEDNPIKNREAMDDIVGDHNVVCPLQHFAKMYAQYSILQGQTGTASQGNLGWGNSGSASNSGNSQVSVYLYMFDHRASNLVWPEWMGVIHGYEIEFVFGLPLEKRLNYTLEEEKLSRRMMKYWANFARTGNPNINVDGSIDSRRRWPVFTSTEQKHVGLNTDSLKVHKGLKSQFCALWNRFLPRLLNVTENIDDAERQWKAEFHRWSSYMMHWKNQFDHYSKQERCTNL
Cholinesterase, sequence (P81908 whole entry): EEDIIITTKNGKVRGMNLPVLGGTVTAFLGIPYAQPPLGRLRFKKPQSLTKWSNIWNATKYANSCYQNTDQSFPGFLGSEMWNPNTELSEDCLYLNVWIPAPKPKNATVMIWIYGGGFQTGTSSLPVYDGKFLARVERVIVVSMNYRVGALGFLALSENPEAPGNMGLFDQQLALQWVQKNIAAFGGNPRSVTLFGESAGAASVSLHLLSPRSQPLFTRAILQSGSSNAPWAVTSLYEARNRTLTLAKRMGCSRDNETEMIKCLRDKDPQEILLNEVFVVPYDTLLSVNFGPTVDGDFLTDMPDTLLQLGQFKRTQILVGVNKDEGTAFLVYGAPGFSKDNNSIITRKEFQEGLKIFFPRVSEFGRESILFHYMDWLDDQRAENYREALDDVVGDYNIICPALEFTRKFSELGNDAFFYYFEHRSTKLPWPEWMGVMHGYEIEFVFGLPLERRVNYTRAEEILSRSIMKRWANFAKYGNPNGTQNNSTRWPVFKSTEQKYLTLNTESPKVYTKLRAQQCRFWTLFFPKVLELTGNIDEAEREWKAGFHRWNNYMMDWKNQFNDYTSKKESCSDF
Acetylcholinesterase (Electrophorus electricus), sequence (O42275 24-633 limits assumed): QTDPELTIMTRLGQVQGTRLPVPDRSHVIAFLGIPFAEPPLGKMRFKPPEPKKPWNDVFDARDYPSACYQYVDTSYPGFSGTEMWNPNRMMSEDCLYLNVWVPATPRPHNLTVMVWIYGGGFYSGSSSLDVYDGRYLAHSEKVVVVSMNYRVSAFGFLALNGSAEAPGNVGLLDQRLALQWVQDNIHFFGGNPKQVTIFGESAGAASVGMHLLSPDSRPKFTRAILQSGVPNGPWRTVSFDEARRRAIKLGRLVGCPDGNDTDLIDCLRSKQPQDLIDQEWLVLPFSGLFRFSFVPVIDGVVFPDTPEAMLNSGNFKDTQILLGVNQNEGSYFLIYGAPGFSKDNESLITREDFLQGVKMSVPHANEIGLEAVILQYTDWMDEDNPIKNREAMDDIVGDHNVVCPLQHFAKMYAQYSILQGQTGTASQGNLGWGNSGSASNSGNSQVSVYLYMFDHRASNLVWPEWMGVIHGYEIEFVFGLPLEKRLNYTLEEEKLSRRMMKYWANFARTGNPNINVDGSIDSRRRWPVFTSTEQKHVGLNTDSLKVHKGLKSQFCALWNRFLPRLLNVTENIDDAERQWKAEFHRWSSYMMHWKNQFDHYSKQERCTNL
Cholinesterase (Equus caballus), sequence (P81908 whole entry): as the sequence (P81908 whole entry) above

Row | Compound | Papp at 18 h, 100 ug/ml [1] [×10⁻⁶ cm/s] | Ratio IC50 [2] | IC50 [3] [µM] | IC50 [4] [µM] | IC50 [5] [µM] | IC50 [6] [µM] | Ratio IC50 [7] | IC50 [8] [µM] | IC50 [9] [µM] | Ratio IC50 [10] | inhibition [11] [%] | inhibition [12] [%] | inhibition [13] [%] | inhibition [14] [%]
1 | Cn1c(=O)c2c(ncn2C)n(C)c1=O [CAFFEINE] | 1.28 to 1.3 |  |  |  |  |  |  |  |  |  |  |  |  | 
2 | CCN(CC)CCCCCCOc1ccc2c(c1)NC(=O)CC2 |  | 0.6 | 13.3 | 29.5 | 41.9 | 24.3 | 2.2 | 5.4 | 8.6 | 1.6 |  |  |  | 
3 | C#CCN(CCCOc1ccc2c(c1)NC(=O)CC2)Cc1ccccc1 |  | 1.2 | 23.5 | 29.5 | 26 | 30.3 | 1.3 | 9 | 7.3 | 0.8 |  |  |  | 
4 | Cn1c(=O)c2[nH]cnc2n(C)c1=O.O [THEOPHYLLINE] | 0.1 to 0.12 |  |  |  |  |  |  |  |  |  |  |  |  | 
5 | CCn1cc(C(=O)O)c(=O)c2cc(F)c(N3CCNCC3)nc21 [ENOXACIN] | 0.47 to 0.9 |  |  |  |  |  |  |  |  |  |  |  |  | 
6 | O=C1CCc2ccc(OCCCCCCN3CCN(c4ccccn4)CC3)cc2N1 |  | 1.4 | 19.1 | 4.1 | 34.1 | 48.2 | 0.2 | 5.6 | 11.3 | 2 |  |  |  | 
7 | CC(C)N1CCN(CCCCCCOc2ccc3c(c2)NC(=O)CC3)CC1 |  | 0.7 | 0.76 | 2 | 2.43 | 1.8 | 2.7 | 6.8 | 24.9 | 3.7 |  |  |  | 
8 | C#CCN(CCCCOc1ccc2c(c1)NC(=O)CC2)Cc1ccccc1 |  | 1.4 | 21.4 | 19.1 | 23.3 | 32.1 | 0.9 | 9.3 | 9.1 | 1 |  |  |  | 
9 | O=C1CCc2ccc(OCCCN3CCCCC3)cc2N1 |  | 1.4 | 12.2 | 39 | 16.5 | 22.9 | 3.2 | 13.1 | 6.2 | 0.5 |  |  |  | 
10 | O=C1CCc2ccc(OCCCCCCN3CCC(N4CCCC4)CC3)cc2N1 |  | 1.6 | 5.3 | 32.7 | 12.3 | 20.2 | 6.2 | 6.2 | 18.3 | 3 |  |  |  | 
11 | O=C1CCc2ccc(OCCCCCCN3CCN(Cc4ccccc4)CC3)cc2N1 |  | 1.3 | 12.9 | 6.6 | 17.9 | 24 | 0.5 | 5.7 | 4.3 | 0.7 |  |  |  | 
12 | O=C1CCc2ccc(O)cc2N1 |  |  |  |  |  |  |  |  |  |  | < 5 | < 5 | < 5 | < 5
13 | O=C1CCc2ccc(OCCCCCN3CCCCC3)cc2N1 |  | 3.8 | 12.8 | 32.8 | 8.4 | 31.4 | 2.6 | 8.4 | 17 | 2 |  |  |  | 
